Data reported in ChEMBL document CHEMBL4680118, “Cerpegin-derived furo[3,4-c]pyridine-3,4(1H,5H)-diones enhance cellular response to interferons by de novo pyrimidine biosynthesis inhibition” (Eur J Med Chem, 2020).
Calls of active or inactive are those of the source. The rule behind the calls is not given here.

Key:
Assay type in all cases: cell-based
[1] = target: T1, Dihydroorotate dehydrogenase (quinone), mitochondrial (Homo sapiens, UniProt Q02127); assay: Inhibition of DHODH in human HEK293 cells transfected with ISRE-luciferase reporter gene assessed as increase in 60 IU/ml IFN-alpha stimulated PKR mRNA expression at 80 uM measured after 16 hrs by RT-qPCR analysis relative to control
Method in brief: (§1)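 HEK-293 ISRE-Luc cells (DMEM, 10% FCS, 37°C, 5% CO2) were given increasing IFN-α doses together with DMSO or compound at 80 μM, then harvested at 16 h. RNA was extracted from 2×10^5 cells with DNase treatment. Transcripts were run by qPCR for 35 cycles and normalized to RPL13A and to unstimulated controls by 2^-ΔΔCT. Values are fold change versus DMSO; three independent experiments; two-way ANOVA with Bonferroni.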

[2] = target: T1, Dihydroorotate dehydrogenase (quinone), mitochondrial; assay: Inhibition of DHODH in human HEK293 cells transfected with ISRE-luciferase reporter gene assessed as increase in INFgamma-stimulated cellular response at 80 uM measured after 24 hrs by luciferase reporter gene assay
Method in brief: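 ISRE-Luc HEK-293 cells were treated with DMSO or compound at 80 μM, with or without recombinant IFN-γ at 150 IU/ml. Firefly luciferase was read 24 h later with Bright-Glo or Britelite, 0.1 s luminescence. Signal was normalized to DMSO + IFN-γ. Values are means ± SD of three independent experiments; two-tailed t-test.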

[3] = target: T1, Dihydroorotate dehydrogenase (quinone), mitochondrial; assay: Inhibition of DHODH in human HEK293 cells transfected with ISRE-luciferase reporter gene assessed as increase in 250 IU/ml IFN-alpha stimulated PML mRNA expression at 80 uM measured after 16 hrs by RT-qPCR analysis relative to control
Method in brief: (§2)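 ISRE-Luc HEK cells co-treated with increasing IFN-α concentrations and DMSO or compound (80 µM) for 16 h. Total RNA extracted from 2×10^5 cells with DNase step; qPCR 35 cycles. CT values normalized to RPL13A and unstimulated controls (2^-ΔΔCT), expressed as fold change versus DMSO alone. Three independent experiments; two-way ANOVA with Bonferroni.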

[4] = target: T1, Dihydroorotate dehydrogenase (quinone), mitochondrial; assay: Inhibition of DHODH in human HEK-293 cells transfected with ISRE-luciferase reporter gene assessed as increase in 150 IU/ml IFN-alpha mediated cellular response at 80 uM in presence of mirin measured after 24 hrs by luciferase reporter gene assay; settings: HEK293
Method in brief: (§3)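 ISRE-Luc HEK-293 cells given IFN-α (150 IU/ml) alone or with test compound (80 µM), with or without the MRE11 inhibitor mirin, ATR inhibitor AZD6738, CHK1 inhibitor PF477736 or P300/CBP inhibitor C636. Firefly luciferase read 24 h later, normalized to IFN-α alone. Means ± SD of at least three independent experiments.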

[5] = target: T1, Dihydroorotate dehydrogenase (quinone), mitochondrial; assay: Inhibition of DHODH in human HEK293 cells transfected with ISRE-luciferase reporter gene assessed as increase in 250 IU/ml IFN-alpha stimulated MX2 mRNA expression at 80 uM measured after 16 hrs by RT-qPCR analysis relative to control; method in brief: as §2
[6] = target: T1, Dihydroorotate dehydrogenase (quinone), mitochondrial; assay: Inhibition of DHODH in human HEK293 cells transfected with ISRE-luciferase reporter gene assessed as increase in 60 IU/ml IFN-alpha stimulated IFITM3 mRNA expression at 80 uM measured after 16 hrs by RT-qPCR analysis relative to control; method in brief: as §1
[7] = target: T1, Dihydroorotate dehydrogenase (quinone), mitochondrial; assay: Inhibition of DHODH in human HEK293 cells transfected with ISRE-luciferase reporter gene assessed as increase in 60 IU/ml IFN-alpha stimulated IFIT5 mRNA expression at 80 uM measured after 16 hrs by RT-qPCR analysis relative to control; method in brief: as §1
[8] = target: T1, Dihydroorotate dehydrogenase (quinone), mitochondrial; assay: Inhibition of DHODH in human HEK293 cells transfected with ISRE-luciferase reporter gene assessed as increase in 30 IU/ml IFN-alpha stimulated IFIT1 mRNA expression at 80 uM measured after 16 hrs by RT-qPCR analysis relative to control; method in brief: as §2
[9] = target: T1, Dihydroorotate dehydrogenase (quinone), mitochondrial; assay: Inhibition of DHODH in human HEK293 cells assessed as effect on intracellular purine level measured after 24 hrs by HPLC coupled spectrophotometry
Method in brief: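 HEK-293 cells plated at 1×10^6 per well, treated 24 h later with compound (80 µM final) or DMSO for 24 h. Pellets deproteinized with 6% perchloric acid, neutralized with Na2CO3, analysed by C18 HPLC at 45°C with ion-pair phosphate/MeOH gradient, detected at 254 nm against reference nucleoside calibration curves. Normalized to viable cell number and DMSO controls.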

[10] = target: T1, Dihydroorotate dehydrogenase (quinone), mitochondrial; assay: Inhibition of DHODH in human HEK-293 cells transfected with ISRE-luciferase reporter gene assessed as increase in 150 IU/ml IFN-alpha mediated cellular response at 80 uM in presence of PF477736 CHK1 inhibitor measured after 24 hrs by luciferase reporter gene assay; settings: HEK293; method in brief: as §3
[11] = target: T1, Dihydroorotate dehydrogenase (quinone), mitochondrial; assay: Inhibition of DHODH in human HEK293 cells transfected with ISRE-luciferase reporter gene assessed as increase in 250 IU/ml IFN-alpha stimulated IFIT5 mRNA expression at 80 uM measured after 16 hrs by RT-qPCR analysis relative to control; method in brief: as §2
[12] = target: T1, Dihydroorotate dehydrogenase (quinone), mitochondrial; assay: Inhibition of DHODH in human HEK293 cells transfected with ISRE-luciferase reporter gene assessed as increase in 60 IU/ml IFN-alpha stimulated […] mRNA expression at 80 uM measured after 16 hrs by RT-qPCR analysis relative to control; method in brief: as §2
[13] = target: T1, Dihydroorotate dehydrogenase (quinone), mitochondrial; assay: Inhibition of DHODH in human HEK293 cells transfected with ISRE-luciferase reporter gene assessed as increase in 30 IU/ml IFN-alpha stimulated […] mRNA expression at 80 uM measured after 16 hrs by RT-qPCR analysis relative to control; method in brief: as §2
[14] = target: T1, Dihydroorotate dehydrogenase (quinone), mitochondrial; assay: Inhibition of DHODH in human HEK293 cells assessed as increase in 250 IU/ml IFN-alpha stimulated ISG15 mRNA expression at 80 uM measured after 16 hrs by RT-qPCR analysis relative to control; method in brief: as §2
[15] = target: T1, Dihydroorotate dehydrogenase (quinone), mitochondrial; assay: Inhibition of DHODH in human HEK293 cells assessed as increase in gammaH2AX phosphorylation measured after 24 hrs by immunostaining based flow cytometry
Method in brief: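 Cells treated 24 h with compound (80 µM), harvested, trypsinized, fixed 30 min in 4% PFA, permeabilized 5 min. Stained with anti-γH2AX mouse monoclonal (1/400) or isotype control, 45 min at 4°C, then Alexa Fluor 488 anti-mouse secondary (1/500) 45 min at 4°C. Analysed by flow cytometry; means ± SD of three independent experiments.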

[16] = target: T1, Dihydroorotate dehydrogenase (quinone), mitochondrial; assay: Inhibition of DHODH in human HEK293 cells assessed as increase in 250 IU/ml IFN-alpha stimulated DDX58 mRNA expression at 80 uM measured after 16 hrs by RT-qPCR analysis relative to control; method in brief: as §2
[17] = target: T1, Dihydroorotate dehydrogenase (quinone), mitochondrial; assay: Inhibition of DHODH in human HEK293 cells transfected with ISRE-luciferase reporter gene assessed as increase in 125 IU/ml IFN-alpha stimulated IFIT3 mRNA expression at 80 uM measured after 16 hrs by RT-qPCR analysis relative to control; method in brief: as §2
[18] = target: T1, Dihydroorotate dehydrogenase (quinone), mitochondrial; assay: Inhibition of DHODH in human HEK293 cells transfected with ISRE-luciferase reporter gene assessed as increase in 60 IU/ml IFN-alpha stimulated DDX58 mRNA expression at 80 uM measured after 16 hrs by RT-qPCR analysis relative to control; method in brief: as §2

T1 sequence (Q02127 whole entry): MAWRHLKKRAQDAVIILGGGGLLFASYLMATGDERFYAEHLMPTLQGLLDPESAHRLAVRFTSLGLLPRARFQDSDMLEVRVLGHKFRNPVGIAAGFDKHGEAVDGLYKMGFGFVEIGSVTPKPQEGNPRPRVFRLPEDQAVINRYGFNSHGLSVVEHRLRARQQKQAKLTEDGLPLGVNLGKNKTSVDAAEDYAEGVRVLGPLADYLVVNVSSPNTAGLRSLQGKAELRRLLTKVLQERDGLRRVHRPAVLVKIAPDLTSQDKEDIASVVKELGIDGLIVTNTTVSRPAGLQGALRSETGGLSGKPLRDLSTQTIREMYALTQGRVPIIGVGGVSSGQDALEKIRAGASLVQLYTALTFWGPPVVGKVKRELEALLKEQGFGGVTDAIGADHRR

- fold change (FC) [1]: 3
- Activity [2]: Active
- fold change (FC) [3]: 5
- Activity [4]: inactive
- fold change (FC) [5]: 28
- fold change (FC) [6]: 12
- fold change (FC) [7]: 3
- fold change (FC) [8]: 51
- Activity [9]: inactive
- Activity [10]: inactive
- fold change (FC) [11]: 5
- fold change (FC) [12]: 83
- fold change (FC) [13]: 44
- fold change (FC) [14]: 226
- Activity [15]: Active
- fold change (FC) [16]: 38
- fold change (FC) [17]: 99
- fold change (FC) [18]: 23
SMILES: O=C1OC2(CCCCC2)c2ccn(C3CC3)c(=O)c21
